Data published in ChEMBL document CHEMBL3232716, “Tailoring cytotoxicity of antimicrobial peptidomimetics with high activity against multidrug-resistant Escherichia coli” (J Med Chem, 2014).
pIC50: −log10 of the molar value. Values after ≈ are worked out from the molar mass of the structure shown. Square brackets hold non-standard residues; d marks the D form. Peptide text beside a SMILES is read from it. hArg = N=C(N)NCCCC[C@H](N)C(=O)O; Nspe = C[C@H](NCC(=O)O)c1ccccc1; Nphe = O=C(O)CNCc1ccccc1

Columns and labels:
[1] = Cytotoxicity against rat IEC-6 cells after 1 hr by MTS/PMS assay; type: cell-based; details: IEC-6, 1 h
Outline: (§1)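 Monolayers (passage 4–10) grown ~21–25 h to ~90% confluence. Seeding per well: HeLa 8000, HepG2 23 000, NIH 3T3 22 000, IEC-6 16 000, Caco-2 25 000. Cells washed with HBSS/10 mM Hepes pH 7.4 and exposed 1 h at 37 °C, 50 rpm, to compound 0–2000 μM in culture medium. MTS 240 μg/mL/PMS 2.4 μg/mL for 1.5–4 h, A492. Viability referenced to SDS and untreated controls; IC50 from one biological replicate in triplicate.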

[2] = test system: Escherichia coli; experiment: Antibacterial activity against extended-spectrum beta-lactamase producing multidrug-resistant and colistin-susceptible Escherichia coli CTX-M-15 clinical isolate Aar 11 after 18 hrs by microdilution broth method; type: functional
[3] = test system: HUVEC; experiment: Cytotoxicity against HUVEC after 1 hr by MTS/PMS assay; type: cell-based; details: Homo sapiens
Outline: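 HUVEC seeded at 15 000 cells/well on collagen-coated wells (0.6 μg/cm2), passage 4–10, grown to ~90% confluence over 21–25 h. Cells exposed to compound (0–2000 μM) in F-12K medium for 1 h at 37 °C. MTS 240 μg/mL with PMS 9.6 μg/mL in HBSS for 1.5–4 h, then A492. Viability referenced to 0.2% SDS and untreated cells; IC50 reported.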

[4] = Hemolytic activity in human RBC after 1 hr; type: ADME, cell-based; details: Erythrocyte
Outline: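 Fresh human erythrocytes washed in PBS pH 7.4. A 0.5% v/v suspension was mixed 1:1 with 2-fold dilutions of compound (8–1024 μM) and incubated 1 h at 37 °C, then centrifuged. Supernatant hemoglobin read at OD414. Melittin 400 μg/mL set 100% lysis and PBS set 0%. Value is the concentration giving 50% lysis.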

[5] = test system: HepG2; experiment: Cytotoxicity against human HepG2 cells after 1 hr by MTS/PMS assay; type: cell-based; details: HepG2, 1 h; outline: as §1
[6] = test system: HeLa; experiment: Cytotoxicity against human HeLa cells after 1 hr by MTS/PMS assay; type: cell-based; outline: as §1
[7] = Cytotoxicity against mouse NIH/3T3 cells after 1 hr by MTS/PMS assay; type: cell-based; details: NIH3T3, 1 h; outline: as §1
[8] = Binding affinity to synthetic POPC/POPG liposomal membrane at 20 uM by circular dichroism analysis; type: physicochemical; details: artificial membrane
Outline: (§2)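 CD spectra recorded with 20 μM test compound and 2 mM liposomes in 10 mM Tris buffer, pH 7.5. Liposomes were roughly 100 nm: POPC/POPG 7:3 (bacterial model) or POPC/POPG/cholesterol 5:3:2 (mammalian model). Lipid concentration was standardized by enzymatic phospholipid colorimetric assay.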

[9] = test system: Escherichia coli; experiment: Antibacterial activity against Escherichia coli ATCC 25922 after 18 hrs by microdilution broth method; type: functional
Outline: (§3)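 CLSI broth microdilution. […] Incubated 35 °C in ambient air for 18 h. MIC taken as the lowest concentration with no visible growth versus the compound-free control. Reported as median and range of three independent biological replicates run on separate days.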

[10] = test system: Acinetobacter baumannii; experiment: Antibacterial activity against multidrug-resistant Acinetobacter baumannii clinical isolate E2-1228625 after 18 hrs by microdilution broth method; type: functional
[11] = test system: Staphylococcus aureus; experiment: Antibacterial activity against methicillin-resistant Staphylococcus aureus ATCC 33591 after 18 hrs by microdilution broth method; type: functional; outline: as §3
[12] = Binding affinity to cholesterol containing synthetic POPC/POPG liposomal membrane at 20 uM by circular dichroism analysis; type: physicochemical; details: artificial membrane; outline: as §2
[13] = test system: Escherichia coli; experiment: Antibacterial activity against NDM-1 producing Escherichia coli clinical isolate 74859898 after 18 hrs by microdilution broth method; type: functional
[14] = test system: Enterococcus faecium; experiment: Antibacterial activity against vancomycin-resistant Enterococcus faecium ATCC 700221 after 18 hrs by microdilution broth method; details: ATCC 700221, 18 h
[15] = test system: Caco-2; experiment: Cytotoxicity against human Caco2 cells after 1 hr by MTS/PMS assay; type: cell-based; details: Caco-2, 1 h; outline: as §1
[16] = test system: Enterococcus faecalis; experiment: Antibacterial activity against vancomycin-resistant Enterococcus faecalis ATCC 700221 after 18 hrs by microdilution broth method; type: functional
Outline: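 CLSI broth microdilution. Incubated 35 °C in ambient air for 18 h. MIC taken as the lowest concentration with no visible growth versus the compound-free control. Reported as median and range of three independent biological replicates run on separate days.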

[17] = clinical isolate E2-1228625, 18 h
[18] = clinical isolate 74859898, 18 h

Molecule	pIC50 [1]	MIC ([2]; CTX-M-15, 18 h) [µM]	pIC50 [3]	pIC50 [5]	pIC50 [6]	pIC50 [7]	Activity [8]	MIC ([9]; ATCC 25922, 18 h) [µM]	MIC [10, 17] [µM]	MIC ([11]; ATCC 33591, 18 h) [µM]	Activity [12]	MIC [13, 18] [µM]	MIC [14] [µM]	pIC50 [15]	other results
CC(=O)N[C@@H](CCCCN)C(=O)N(CCC(=O)N[C@@H](CCCCNC(=N)N)C(=O)N(CCC(=O)N[C@@H](CCCCN)C(=O)N(CCC(=O)N[C@@H](CCCCNC(=N)N)C(=O)N(CCC(=O)N[C@@H](CCCCN)C(=O)N(CCC(=O)N[C@@H](CCCCNC(=N)N)C(=O)N(CCC(=O)N[C@@H](CCCCN)C(=O)N(CCC(N)=O)Cc1ccccc1)Cc1ccccc1)Cc1ccccc1)Cc1ccccc1)Cc1ccccc1)Cc1ccccc1)Cc1ccccc1	3.58	1 (≈ 2.21 µg/mL)	3.34	3.94	4.11	3.76	Not Active	1 (≈ 2.21 µg/mL)	4 (≈ 8.84 µg/mL)	16 (≈ 35.4 µg/mL)	Not Active	1 (≈ 2.21 µg/mL)	16 (≈ 35.4 µg/mL)	3.45	pIC50 [4]: < 2.99
CC(=O)N[C@@H](CCCCN)C(=O)N(CC(=O)N[C@@H](CCCCNC(=N)N)C(=O)N(CC(=O)N[C@@H](CCCCN)C(=O)N(CC(=O)N[C@@H](CCCCNC(=N)N)C(=O)N(CC(=O)N[C@@H](CCCCN)C(=O)N(CC(=O)N[C@@H](CCCCNC(=N)N)C(=O)N(CC(N)=O)Cc1ccccc1)Cc1ccccc1)Cc1ccccc1)Cc1ccccc1)Cc1ccccc1)Cc1ccccc1 (Ac-K[Nphe][hArg][Nphe]K[Nphe][hArg][Nphe]K[Nphe][hArg][Nphe]-NH2)	3.20	2 (≈ 3.67 µg/mL)	< 3.00	3.16	3.50	3.20	Not Active	2 (≈ 3.67 µg/mL)	64 (≈ 118 µg/mL)	64 (≈ 118 µg/mL)	Not Active	1 (≈ 1.84 µg/mL)	32 (≈ 58.8 µg/mL)	< 3.00	pIC50 [4]: < 2.99
CC(=O)N[C@@H](CCCCN)C(=O)N(CCC(=O)N[C@@H](CCCCNC(=N)N)C(=O)N(CCC(=O)N[C@@H](CCCCN)C(=O)N(CCC(=O)N[C@@H](CCCCNC(=N)N)C(=O)N(CCC(=O)N[C@@H](CCCCN)C(=O)N(CCC(=O)N[C@@H](CCCCNC(=N)N)C(=O)N(CCC(N)=O)[C@@H](C)c1ccccc1)[C@@H](C)c1ccccc1)[C@@H](C)c1ccccc1)[C@@H](C)c1ccccc1)[C@@H](C)c1ccccc1)[C@@H](C)c1ccccc1	3.83	4 (≈ 8.02 µg/mL)	3.30	4.00	4.41	3.87	Not Active	2 (≈ 4.01 µg/mL)	8 (≈ 16 µg/mL)	16 (≈ 32.1 µg/mL)	Not Active	2 (≈ 4.01 µg/mL)	16 (≈ 32.1 µg/mL)	3.48	
CC(=O)N[C@@H](CCCCN)C(=O)N(CCC(=O)N[C@@H](CCCCNC(=N)N)C(=O)N(CCC(=O)N[C@@H](CCCCN)C(=O)N(CCC(=O)N[C@@H](CCCCNC(=N)N)C(=O)N(CCC(=O)N[C@@H](CCCCN)C(=O)N(CCC(=O)N[C@@H](CCCCNC(=N)N)C(=O)N(CCC(=O)N[C@@H](CCCCN)C(=O)N(CCC(N)=O)[C@@H](C)c1ccccc1)[C@@H](C)c1ccccc1)[C@@H](C)c1ccccc1)[C@@H](C)c1ccccc1)[C@@H](C)c1ccccc1)[C@@H](C)c1ccccc1)[C@@H](C)c1ccccc1	4.10	2 (≈ 4.62 µg/mL)	3.63	4.32	4.59	4.05	Not Active	2 (≈ 4.62 µg/mL)	2 (≈ 4.62 µg/mL)	8 (≈ 18.5 µg/mL)	Not Active	2 (≈ 4.62 µg/mL)	4 (≈ 9.24 µg/mL)	3.71	
GENTAMICIN															MIC [2]: 32 µM; MIC [9]: 0.25 µM; MIC [10]: > 128 µM; MIC [11]: 0.5 µM; MIC [13]: > 128 µM; MIC [16]: > 128 µM
CC(=O)N[C@@H](CCCCNC(=N)N)C(=O)N(CC(=O)N[C@@H](CCCCN)C(=O)N(CC(=O)N[C@@H](CCCCNC(=N)N)C(=O)N(CC(=O)N[C@@H](CCCCN)C(=O)N(CC(=O)N[C@@H](CCCCNC(=N)N)C(=O)N(CC(N)=O)[C@@H](C)c1ccccc1)[C@@H](C)c1ccccc1)[C@@H](C)c1ccccc1)[C@@H](C)c1ccccc1)[C@@H](C)c1ccccc1 (Ac-[hArg][Nspe]K[Nspe][hArg][Nspe]K[Nspe][hArg][Nspe]-NH2)	3.84	8 (≈ 13.1 µg/mL)	3.40	3.85	3.78	3.68	Not Active	8 (≈ 13.1 µg/mL)	16 (≈ 26.1 µg/mL)	32 (≈ 52.2 µg/mL)	Not Active	8 (≈ 13.1 µg/mL)	8 (≈ 13.1 µg/mL)	3.23	
CC(=O)N[C@@H](CCCCN)C(=O)N(CCC(=O)N[C@@H](CCCCNC(=N)N)C(=O)N(CCC(=O)N[C@@H](CCCCN)C(=O)N(CCC(=O)N[C@@H](CCCCNC(=N)N)C(=O)N(CCC(=O)N[C@@H](CCCCN)C(=O)N(CCC(=O)N[C@@H](CCCCNC(=N)N)C(=O)N(CCC(N)=O)Cc1ccccc1)Cc1ccccc1)Cc1ccccc1)Cc1ccccc1)Cc1ccccc1)Cc1ccccc1	3.34	1 (≈ 1.92 µg/mL)	< 3.00	3.49	3.64	3.44	Not Active	1 (≈ 1.92 µg/mL)	16 (≈ 30.7 µg/mL)	32 (≈ 61.5 µg/mL)	Not Active	1 (≈ 1.92 µg/mL)	32 (≈ 61.5 µg/mL)	< 3.00	
CC(=O)N[C@@H](CCCCNC(=N)N)C(=O)N(CCC(=O)N[C@@H](CCCCN)C(=O)N(CCC(=O)N[C@@H](CCCCNC(=N)N)C(=O)N(CCC(=O)N[C@@H](CCCCN)C(=O)N(CCC(=O)N[C@@H](CCCCNC(=N)N)C(=O)N(CCC(N)=O)Cc1ccccc1)Cc1ccccc1)Cc1ccccc1)Cc1ccccc1)Cc1ccccc1	< 3.00	16 (≈ 26.1 µg/mL)	< 3.00	3.03	3.29	3.13	Not Active	8 (≈ 13.1 µg/mL)	128 (≈ 209 µg/mL)	64 (≈ 104 µg/mL)	Not Active	8 (≈ 13.1 µg/mL)	128 (≈ 209 µg/mL)	< 3.00	
